Reference: publication PMC9636331 (Blood Advances, 2022)
Where “and” joins values, the source holds several entries; their conditions need not be identical. Equal entries are not always repeated. Entries after “also recorded” stand apart in the source; their conditions may differ.

Key:
[1] = system: PNH patients with active hemolysis; assay: Serum LDH levels, phase 2 study of iptacopan monotherapy; format: in vivo, human; conditions: cohort 2 (50/200 mg bid), until week 12
In short: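 Primary endpoint: serum LDH reduction ≥60% from baseline, or LDH below ULN, at any time up to week 12. Baseline was the mean of the last 3 screening values before randomization. If LDH had not fallen ≥40% by day 15, the dose was to be raised from day 17, and raised further for cohort 1 at day 29, with a maximum of 200 mg twice daily.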

[2] = system: PNH patients with active hemolysis; assay: Hb and other markers of hemolysis; format: in vivo, human
In short: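 Secondary hemolysis markers (total and free Hb, bilirubin, reticulocyte count, RBC count, haptoglobin) were measured in PNH patients over 12 weeks of twice-daily test compound. Dosing was 25 mg for 4 weeks then 100 mg (cohort 1), or 50 mg then 200 mg (cohort 2). Baseline for each variable was the mean of all pretreatment values.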

PNH-type RBCs = assay: Flow cytometry of PNH-type RBCs and C3 fragment deposition on RBCs; format: in vivo, human
[3] = system: PNH patients with active hemolysis; assay: Safety and tolerability; format: in vivo, human
[4] = Plasma pharmacokinetics of iptacopan; format: in vivo, human
In short: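 Plasma samples were taken predose on days 2, 15, 29 and 57, and at 0.25, 1, 2, 4 and 6 h post-dose on days 29 and 57. Doses were 25/50 mg twice daily for 4 weeks, then 100/200 mg twice daily. Assay was validated LC-MS/MS, LLOQ approximately 1 ng/mL. Cmax, AUC, Ctrough and Tmax were derived noncompartmentally.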

[5] = system: complement alternative pathway; assay: Wieslab complement assay; format: in vivo, human; conditions: 200 mg twice daily; data not shown
In short: (§1)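 Adult PNH patients, randomized 1:1, took the test compound 25 mg twice daily for 4 weeks then 100 mg twice daily (cohort 1), or 50 mg then 200 mg twice daily (cohort 2). Alternative-pathway target engagement was measured as circulating fragment Bb and by Wieslab assay. Sigmoid Emax models related both to individual steady-state Ctrough at baseline and after 4 weeks at each dose (days 29, 57).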

fragment Bb = assay: Circulating fragment of factor B; format: in vivo, human; conditions: after the first dose of 25 mg twice daily or higher
In short: as §1

[6] = ref data on file, cited from earlier work
[7] = system: PNH patients with persistent hemolysis despite ongoing treatment with eculizumab; conditions: add-on to eculizumab, week 13; cited from earlier work
[8] = until data cutoff, listed as iptacopan
[9] = nonclinical and phase 1 studies

SMILES: CCO[C@H]1CCN(Cc2c(OC)cc(C)c3[nH]ccc23)[C@H](c2ccc(C(=O)O)cc2)C1 [Iptacopan]
- LDH levels maintained by all patients [1]: < 1.5 × ULN
- Patients with Hb levels above 120 g/L ([2]; week 12, both cohorts): 5
- Patients achieving reticulocyte count ≤150 × 10^9/L, number ([2]; week 12, cohort 1): 4
- Patients achieving reticulocyte count ≤150 × 10^9/L, percent ([2]; week 12, cohort 1): 66.7%
- Patients with Hb levels above 120 g/L ([2]; week 12, cohort 1): 3
- Mean bilirubin level ([2]; week 12, cohort 1, baseline 32.4): 11.7 µmol/L
- Mean Hb level ([2]; week 12, cohort 1, baseline 88.5): 115.2 g/L
- Mean reticulocyte count ([2]; week 12, cohort 1, baseline 217.6): 1.308e+11 L⁻¹
- Patients achieving reticulocyte count ≤150 × 10^9/L, number ([2]; week 12, cohort 2): 4
- Patients achieving reticulocyte count ≤150 × 10^9/L, percent ([2]; week 12, cohort 2): 100%
- Patients with Hb levels above 120 g/L ([2]; week 12, cohort 2): 2
- Mean bilirubin level ([2]; week 12, cohort 2, baseline 35.3): 14.8 µmol/L
- Mean Hb level ([2]; week 12, cohort 2, baseline 76.9): 109.0 g/L
- Mean reticulocyte count ([2]; week 12, cohort 2, baseline 211.1): 1.048e+11 L⁻¹
- Clone size (PNH red blood cells, type II+III) (%), mean, Raw (PNH-type RBCs; Week 12, 25 mg/100 mg (cohort 1), baseline 33.6): 82.9%
- Clone size (PNH red blood cells, type II+III) (%), mean, Raw (PNH-type RBCs; Week 12, 50 mg/200 mg (cohort 2), baseline 49.1): 91.1%
- Effect on C3d deposition on RBC (PNH-type RBCs; both cohorts): near-total abrogation of C3d deposition on RBC
- AE by preferred term: Abdominal discomfort ([3]; 25 mg/100 mg, n = 7): 2 (28.6) n (%)
- AE by preferred term: Blood alkaline phosphatase increased ([3]; 25 mg/100 mg, n = 7): 1 (14.3) n (%)
- AE by preferred term: Cough ([3]; 25 mg/100 mg, n = 7): 2 (28.6) n (%)
- AE by preferred term: Headache ([3]; 25 mg/100 mg, n = 7): 1 (14.3) n (%)
- AE by preferred term: Oropharyngeal pain ([3]; 25 mg/100 mg, n = 7): 2 (28.6) n (%)
- AE by preferred term: Pyrexia ([3]; 25 mg/100 mg, n = 7): 2 (28.6) n (%)
- AE by preferred term: Upper respiratory tract infection ([3]; 25 mg/100 mg, n = 7): 2 (28.6) n (%)
- AEs leading to discontinuation of study treatment, number of events (nE) ([3]; 25 mg/100 mg, n = 7): 0
- AEs leading to discontinuation of study treatment, number of patients ([3]; 25 mg/100 mg, n = 7): 0 nS (%)
- AEs of mild intensity, number of events (nE) ([3]; 25 mg/100 mg, n = 7): 29
- AEs of mild intensity, number of patients ([3]; 25 mg/100 mg, n = 7): 4 (57.1) nS (%)
- AEs of moderate intensity, number of events (nE) ([3]; 25 mg/100 mg, n = 7): 2
- AEs of moderate intensity, number of patients ([3]; 25 mg/100 mg, n = 7): 1 (14.3) nS (%)
- AEs of severe/serious intensity, number of events (nE) ([3]; 25 mg/100 mg, n = 7): 0
- AEs of severe/serious intensity, number of patients ([3]; 25 mg/100 mg, n = 7): 0 nS (%)
- Study drug-related AEs leading to discontinuation of study treatment, number of events (nE) ([3]; 25 mg/100 mg, n = 7): 0
- Study drug-related AEs leading to discontinuation of study treatment, number of patients ([3]; 25 mg/100 mg, n = 7): 0 nS (%)
- Study drug-related AEs, number of events (nE) ([3]; 25 mg/100 mg, n = 7): 6
- Study drug-related AEs, number of patients ([3]; 25 mg/100 mg, n = 7): 1 (14.3) nS (%)
- Total AEs, number of events (nE) ([3]; 25 mg/100 mg, n = 7): 31
- Total AEs, number of patients ([3]; 25 mg/100 mg, n = 7): 4 (57.1) nS (%)
- AE by preferred term: Abdominal discomfort ([3]; 50 mg/200 mg, n = 6): 0 n (%)
- AE by preferred term: Blood alkaline phosphatase increased ([3]; 50 mg/200 mg, n = 6): 1 (16.7) n (%)
- AE by preferred term: Headache ([3]; 50 mg/200 mg, n = 6): 3 (50.0) n (%)
- AE by preferred term: Oropharyngeal pain ([3]; 50 mg/200 mg, n = 6): 0 n (%)
- AE by preferred term: Pyrexia ([3]; 50 mg/200 mg, n = 6): 0 n (%)
- AE by preferred term: Upper respiratory tract infection ([3]; 50 mg/200 mg, n = 6): 0 n (%)
- AEs leading to discontinuation of study treatment, number of events (nE) ([3]; 50 mg/200 mg, n = 6): 1
- AEs leading to discontinuation of study treatment, number of patients ([3]; 50 mg/200 mg, n = 6): 1 (16.7) nS (%)
- AEs of mild intensity, number of events (nE) ([3]; 50 mg/200 mg, n = 6): 6
- AEs of mild intensity, number of patients ([3]; 50 mg/200 mg, n = 6): 4 (66.7) nS (%)
- AEs of moderate intensity, number of events (nE) ([3]; 50 mg/200 mg, n = 6): 1
- AEs of moderate intensity, number of patients ([3]; 50 mg/200 mg, n = 6): 1 (16.7) nS (%)
- AEs of severe/serious intensity, number of events (nE) ([3]; 50 mg/200 mg, n = 6): 0
- AEs of severe/serious intensity, number of patients ([3]; 50 mg/200 mg, n = 6): 0 nS (%)
- Study drug-related AEs leading to discontinuation of study treatment, number of events (nE) ([3]; 50 mg/200 mg, n = 6): 1
- Study drug-related AEs leading to discontinuation of study treatment, number of patients ([3]; 50 mg/200 mg, n = 6): 1 (16.7) nS (%)
- Study drug-related AEs, number of events (nE) ([3]; 50 mg/200 mg, n = 6): 3
- Study drug-related AEs, number of patients ([3]; 50 mg/200 mg, n = 6): 3 (50.0) nS (%)
- Total AEs, number of events (nE) ([3]; 50 mg/200 mg, n = 6): 7
- Total AEs, number of patients ([3]; 50 mg/200 mg, n = 6): 5 (83.3) nS (%)
- Deaths ([3]; 13 patients, until data cutoff): No deaths
- Tolerability ([3]; 13 patients, until data cutoff): overall well-tolerated and safe
- Tolerability ([3]; 13 patients, until data cutoff, listed as iptacopan): safe and well-tolerated
- AE by preferred term: Abdominal discomfort ([3]; Total, n = 13): 2 (15.4) n (%)
- AE by preferred term: Blood alkaline phosphatase increased ([3]; Total, n = 13): 2 (15.4) n (%)
- AE by preferred term: Cough ([3]; Total, n = 13): 2 (15.4) n (%)
- AE by preferred term: Headache ([3]; Total, n = 13): 4 (30.8) n (%)
- AE by preferred term: Oropharyngeal pain ([3]; Total, n = 13): 2 (15.4) n (%)
- AE by preferred term: Pyrexia ([3]; Total, n = 13): 2 (15.4) n (%)
- AE by preferred term: Upper respiratory tract infection ([3]; Total, n = 13): 2 (15.4) n (%)
- AEs leading to discontinuation of study treatment, number of events (nE) ([3]; Total, n = 13): 1
- AEs leading to discontinuation of study treatment, number of patients ([3]; Total, n = 13): 1 (7.7) nS (%)
- AEs of mild intensity, number of events (nE) ([3]; Total, n = 13): 35
- AEs of mild intensity, number of patients ([3]; Total, n = 13): 8 (61.5) nS (%)
- AEs of moderate intensity, number of events (nE) ([3]; Total, n = 13): 3
- AEs of moderate intensity, number of patients ([3]; Total, n = 13): 2 (15.4) nS (%)
- AEs of severe/serious intensity, number of events (nE) ([3]; Total, n = 13): 0
- AEs of severe/serious intensity, number of patients ([3]; Total, n = 13): 0 nS (%)
- Study drug-related AEs leading to discontinuation of study treatment, number of events (nE) ([3]; Total, n = 13): 1
- Study drug-related AEs leading to discontinuation of study treatment, number of patients ([3]; Total, n = 13): 1 (7.7) nS (%)
- Study drug-related AEs, number of events (nE) ([3]; Total, n = 13): 9
- Study drug-related AEs, number of patients ([3]; Total, n = 13): 4 (30.8) nS (%)
- Total AEs, number of events (nE) ([3]; Total, n = 13): 38
- Total AEs, number of patients ([3]; Total, n = 13): 9 nS (%) and 9 (69.2) nS (%)
- Study drug-related AEs, number of patients ([3]; Total, n = 13, listed as iptacopan): 4 nS (%)
- Dose dependence of the AE profile of the 2 cohorts ([3]; in vivo): no dose-dependent changes in the AE profile
- Severe or serious AEs ([3]; until data cutoff): no severe or serious AEs
- Breakthrough hemolysis [3, 8]: no breakthrough hemolysis was observed; also recorded: no thromboembolic events or breakthrough hemolysis were reported
- Severe or serious AEs [3, 8]: no severe or serious adverse events reported; also recorded: no serious nor severe AEs
- Thromboembolic events ([3]; until data cutoff, no prophylactic anticoagulation): No thromboembolic events were reported; also recorded: no thromboembolic events were observed; also recorded: no thromboembolic events or breakthrough hemolysis were reported
- Dose proportionality of exposure (AUClast and Cmax) ([4]; 25 to 200 mg twice daily): underproportional in relationship to dose
- Mean trough level exposures ([4]; doses of ≥50 mg twice daily, steady state): ≥ 900 ng/mL
- AUC(0-t) ([4]; human, plasma, oral, 25 mg): 6290 ng·h/mL
- AUC(0-t) ([4]; human, plasma, oral, 200 mg): 19900 ng·h/mL
- Cmax ([4]; human, plasma, oral, 200 mg): 4520 ng/mL
- Suppression of alternative pathway activity (Wieslab assay) [5]: near-maximal inhibition
- Bb levels (fragment Bb): decreased rapidly
- Absorption [6, 9]: high absorption
- Clearance [6, 9]: moderate clearance
- Direct renal excretion (share of clearance) [6]: ~25%
- Ethnic sensitivity [6]: no ethnic sensitivity
- Food effect [6]: no food effect
- Terminal half-life in human plasma [6]: approximately 20 hours
- Effect of iptacopan add-on on hemolysis and Hb levels [7]: significant reductions in both intra- and extravascular hemolysis and transfusion-free improvements in Hb levels
